Reference: ChEMBL document CHEMBL2396553, “C3'-endo-puckered pyrrolidine containing PNA has favorable geometry for RNA binding: novel ethano locked PNA (ethano-PNA)” (Bioorg Med Chem, 2013)
The source made the active and inactive calls. The calls are words filed in the database; no cut-off is given here.

What was measured:
[1] = Binding affinity to 5'-UGGAGUGUGACAAUGGUG RNA (unknown origin) at 1 uM by circular dichroism analysis
Outline: (§1)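 CD spectra of 1 µM complexes in 10 mM sodium phosphate pH 7.0 with 10 mM NaCl, annealed 90 °C for 5 min and slow-cooled to room temperature. Recorded at room temperature from 320 to 210 nm at 100 nm/min in a 1 cm path cuvette. At least 8 scans averaged.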

[2] = Binding affinity to 5'-TGGAGTGTGACAATGGTG cDNA (unknown origin) at 1 uM by circular dichroism analysis; outline: as §1
Nucleic Acid [3] = experiment: Binding affinity to 5'-UGGAGUGAGACAAUGGUG mismatch RNA (unknown origin) assessed as melting temperature at 100 mM by UV-thermal denaturation assay; format: nucleic-acid assay; details: 100 mM NaCl
Outline: (§2)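 Each strand 1 µM (concentrations from nucleobase molar extinction coefficients) in 10 mM sodium phosphate pH 7.0 with 10 or 100 mM NaCl. Annealed 90 °C for 5 min, slow-cooled to room temperature then 0 °C. Absorbance at 260 nm followed from 10 to 85 °C at 0.5 °C/min. Tm taken from first-derivative curves. At least three runs, accurate within 0.3 °C.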

Nucleic Acid [4] = experiment: Binding affinity to 5'-UGGAGUGUGACAAUGGUG RNA (unknown origin) assessed as melting temperature at 100 mM by UV-thermal denaturation assay; format: nucleic-acid assay; details: 100 mM NaCl; outline: as §2
Nucleic Acid [5] = experiment: Binding affinity to 5'-TGGAGTGTGACAATGGTG cDNA (unknown origin) assessed as melting temperature at 100 mM by UV-thermal denaturation assay; format: nucleic-acid assay; details: 100 mM NaCl; outline: as §2
Nucleic Acid [6] = experiment: Binding affinity to 5'-UGGAGUGUGACAAUGGUG RNA (unknown origin) assessed as melting temperature at 10 mM by UV-thermal denaturation assay; format: nucleic-acid assay; details: 10 mM NaCl; outline: as §2
Nucleic Acid [7] = experiment: Binding affinity to 5'-UGGAGUGAGACAAUGGUG mismatch RNA (unknown origin) assessed as melting temperature at 10 mM by UV-thermal denaturation assay; format: nucleic-acid assay; details: 10 mM NaCl; outline: as §2
Nucleic Acid [8] = experiment: Binding affinity to 5'-TGGAGTGTGACAATGGTG cDNA (unknown origin) assessed as melting temperature at 10 mM by UV-thermal denaturation assay; format: nucleic-acid assay; details: 10 mM NaCl; outline: as §2

Cc1cn(CC(=O)N(CCNC(=O)CN(CCNC(=O)CN(CCNC(=O)CN(C(=O)Cn2cc(C)c(=O)[nH]c2=O)[C@H]2CCN(C(=O)CN(CCNC(=O)CN(CCN)C(=O)Cn3ccc(N)nc3=O)C(=O)Cn3cnc4c(N)ncnc43)C2)C(=O)Cn2cc(C)c(=O)[nH]c2=O)C(=O)Cn2cnc3c(=O)[nH]c(N)nc32)CC(=O)NCCN(CC(=O)NCCN(CC(=O)NCCN(CC(=O)NCCN(CC(=O)NCCN(CC(=O)NCCN(CC(=O)N[C@@H](CCCCN)C(N)=O)C(=O)Cn2cc(C)c(=O)[nH]c2=O)C(=O)Cn2ccc(N)nc2=O)C(=O)Cn2cnc3c(N)ncnc32)C(=O)Cn2ccc(N)nc2=O)C(=O)Cn2cnc3c(N)ncnc32)C(=O)Cn2ccc(N)nc2=O)c(=O)[nH]c1=O
Activity [1]: Active
Activity [2]: Active
Tm (Nucleic Acid [3]): 43.3 °C
Tm (Nucleic Acid [4]): 59.9 °C
Tm (Nucleic Acid [5]): 50 °C
Tm (Nucleic Acid [6]): 65.5 °C
Tm (Nucleic Acid [7]): 50.8 °C
Tm (Nucleic Acid [8]): 55.8 °C

Cc1cn(CC(=O)N(CCNC(=O)CN(CCNC(=O)CN(CCN)C(=O)Cn2ccc(N)nc2=O)C(=O)Cn2cnc3c(N)ncnc32)CC(=O)NCCN(CC(=O)NCCN(CC(=O)N2CC[C@H](N(CC(=O)NCCN(CC(=O)NCCN(CC(=O)NCCN(CC(=O)NCCN(CC(=O)NCCN(CC(=O)NCCN(CC(=O)N[C@@H](CCCCN)C(N)=O)C(=O)Cn3cc(C)c(=O)[nH]c3=O)C(=O)Cn3ccc(N)nc3=O)C(=O)Cn3cnc4c(N)ncnc43)C(=O)Cn3ccc(N)nc3=O)C(=O)Cn3cnc4c(N)ncnc43)C(=O)Cn3ccc(N)nc3=O)C(=O)Cn3cc(C)c(=O)[nH]c3=O)C2)C(=O)Cn2cnc3c(=O)[nH]c(N)nc32)C(=O)Cn2cc(C)c(=O)[nH]c2=O)c(=O)[nH]c1=O
Activity [1]: Active
Activity [2]: Active
Tm (Nucleic Acid [3]): 42.2 °C
Tm (Nucleic Acid [4]): 52.3 °C
Tm (Nucleic Acid [5]): 46.2 °C
Tm (Nucleic Acid [6]): 59.4 °C
Tm (Nucleic Acid [7]): 45.4 °C
Tm (Nucleic Acid [8]): 49.7 °C

Cc1cn(CC(=O)N(CCNC(=O)CN(CCNC(=O)CN(CCNC(=O)CN(C(=O)Cn2cc(C)c(=O)[nH]c2=O)[C@H]2C[C@@H](CN)N(C(=O)CN(CCNC(=O)CN(CCN)C(=O)Cn3ccc(N)nc3=O)C(=O)Cn3cnc4c(N)ncnc43)C2)C(=O)Cn2cc(C)c(=O)[nH]c2=O)C(=O)Cn2cnc3c(=O)[nH]c(N)nc32)CC(=O)NCCN(CC(=O)NCCN(CC(=O)NCCN(CC(=O)NCCN(CC(=O)NCCN(CC(=O)NCCN(CC(=O)N[C@@H](CCCCN)C(N)=O)C(=O)Cn2cc(C)c(=O)[nH]c2=O)C(=O)Cn2ccc(N)nc2=O)C(=O)Cn2cnc3c(N)ncnc32)C(=O)Cn2ccc(N)nc2=O)C(=O)Cn2cnc3c(N)ncnc32)C(=O)Cn2ccc(N)nc2=O)c(=O)[nH]c1=O
Activity [1]: Active
Activity [2]: Active
Tm (Nucleic Acid [3]): 45.7 °C
Tm (Nucleic Acid [4]): 60.1 °C
Tm (Nucleic Acid [5]): 53.8 °C
Tm (Nucleic Acid [6]): 66.3 °C
Tm (Nucleic Acid [7]): 51.8 °C
Tm (Nucleic Acid [8]): 57.1 °C

Cc1cn(CC(=O)N(CCNC(=O)CN(CCNC(=O)CN(CCN)C(=O)Cn2ccc(N)nc2=O)C(=O)Cn2cnc3c(N)ncnc32)CC(=O)NCCN(CC(=O)NCCN(CC(=O)N2C[C@@H](N(CC(=O)NCCN(CC(=O)NCCN(CC(=O)NCCN(CC(=O)NCCN(CC(=O)NCCN(CC(=O)NCCN(CC(=O)N[C@@H](CCCCN)C(N)=O)C(=O)Cn3cc(C)c(=O)[nH]c3=O)C(=O)Cn3ccc(N)nc3=O)C(=O)Cn3cnc4c(N)ncnc43)C(=O)Cn3ccc(N)nc3=O)C(=O)Cn3cnc4c(N)ncnc43)C(=O)Cn3ccc(N)nc3=O)C(=O)Cn3cc(C)c(=O)[nH]c3=O)C[C@H]2CN)C(=O)Cn2cnc3c(=O)[nH]c(N)nc32)C(=O)Cn2cc(C)c(=O)[nH]c2=O)c(=O)[nH]c1=O
Activity [1]: Active
Activity [2]: Active
Tm (Nucleic Acid [3]): 44.7 °C
Tm (Nucleic Acid [4]): 57.2 °C
Tm (Nucleic Acid [5]): 46.6 °C
Tm (Nucleic Acid [6]): 60.4 °C
Tm (Nucleic Acid [7]): 46.7 °C
Tm (Nucleic Acid [8]): 51.8 °C

Cc1cn(CC(=O)N(CCNC(=O)CN(CCNC(=O)CN(CCN)C(=O)Cn2ccc(N)nc2=O)C(=O)Cn2cnc3c(N)ncnc32)CC(=O)NCCN(CC(=O)NCCN(CC(=O)N2C[C@@H](N(CC(=O)NCCN(CC(=O)NCCN(CC(=O)NCCN(CC(=O)NCCN(CC(=O)NCCN(CC(=O)NCCN(CC(=O)N[C@@H](CCCCN)C(N)=O)C(=O)Cn3cc(C)c(=O)[nH]c3=O)C(=O)Cn3ccc(N)nc3=O)C(=O)Cn3cnc4c(N)ncnc43)C(=O)Cn3ccc(N)nc3=O)C(=O)Cn3cnc4c(N)ncnc43)C(=O)Cn3ccc(N)nc3=O)C(=O)Cn3cc(C)c(=O)[nH]c3=O)C[C@H]2CNC(=N)N)C(=O)Cn2cnc3c(=O)[nH]c(N)nc32)C(=O)Cn2cc(C)c(=O)[nH]c2=O)c(=O)[nH]c1=O
Activity [1]: Active
Activity [2]: Active
Tm (Nucleic Acid [3]): 46.3 °C
Tm (Nucleic Acid [4]): 59.4 °C
Tm (Nucleic Acid [5]): 48.8 °C
Tm (Nucleic Acid [6]): 62.7 °C
Tm (Nucleic Acid [7]): 47.1 °C
Tm (Nucleic Acid [8]): 53.7 °C

Cc1cn(CC(=O)N(CCNC(=O)CN(CCNC(=O)CN(CCNC(=O)CN(C(=O)Cn2cc(C)c(=O)[nH]c2=O)[C@H]2C[C@@H](CNC(=N)N)N(C(=O)CN(CCNC(=O)CN(CCN)C(=O)Cn3ccc(N)nc3=O)C(=O)Cn3cnc4c(N)ncnc43)C2)C(=O)Cn2cc(C)c(=O)[nH]c2=O)C(=O)Cn2cnc3c(=O)[nH]c(N)nc32)CC(=O)NCCN(CC(=O)NCCN(CC(=O)NCCN(CC(=O)NCCN(CC(=O)NCCN(CC(=O)NCCN(CC(=O)N[C@@H](CCCCN)C(N)=O)C(=O)Cn2cc(C)c(=O)[nH]c2=O)C(=O)Cn2ccc(N)nc2=O)C(=O)Cn2cnc3c(N)ncnc32)C(=O)Cn2ccc(N)nc2=O)C(=O)Cn2cnc3c(N)ncnc32)C(=O)Cn2ccc(N)nc2=O)c(=O)[nH]c1=O
Activity [1]: Active
Activity [2]: Active
Tm (Nucleic Acid [3]): 46.8 °C
Tm (Nucleic Acid [4]): 60.7 °C
Tm (Nucleic Acid [5]): 56.3 °C
Tm (Nucleic Acid [6]): 68.1 °C
Tm (Nucleic Acid [7]): 53.6 °C
Tm (Nucleic Acid [8]): 60.6 °C

Cc1cn(CC(=O)N(CCNC(=O)CN(CCNC(=O)CN(CCNC(=O)CN(CCNC(=O)CN(CCNC(=O)CN(CCN)C(=O)Cn2ccc(N)nc2=O)C(=O)Cn2cnc3c(N)ncnc32)C(=O)Cn2cc(C)c(=O)[nH]c2=O)C(=O)Cn2cc(C)c(=O)[nH]c2=O)C(=O)Cn2cnc3c(=O)[nH]c(N)nc32)CC(=O)NCCN(CC(=O)NCCN(CC(=O)NCCN(CC(=O)NCCN(CC(=O)NCCN(CC(=O)NCCN(CC(=O)N[C@@H](CCCCN)C(N)=O)C(=O)Cn2cc(C)c(=O)[nH]c2=O)C(=O)Cn2ccc(N)nc2=O)C(=O)Cn2cnc3c(N)ncnc32)C(=O)Cn2ccc(N)nc2=O)C(=O)Cn2cnc3c(N)ncnc32)C(=O)Cn2ccc(N)nc2=O)c(=O)[nH]c1=O
Activity [1]: Active
Activity [2]: Active
Tm (Nucleic Acid [3]): 53 °C
Tm (Nucleic Acid [4]): 63.7 °C
Tm (Nucleic Acid [5]): 60.1 °C
Tm (Nucleic Acid [6]): 66.1 °C
Tm (Nucleic Acid [7]): 55.1 °C
Tm (Nucleic Acid [8]): 64.6 °C
